Assay results of several laboratories.
Protocols differ between the studies behind these lines.
Target: Protein kinase C theta type (PRKCQ, Homo sapiens, UniProt Q04759)

Structure (SMILES)	test	conditions	remaining binding
CN(CCCC(F)(F)F)c1nccc(-c2cnn3ncccc23)n1	binding	1 µM	100%
O=C(c1ccc(Nc2ncc(Cl)c(-c3ccc(Cl)s3)n2)cc1)N1CCC(N2CCCC2)CC1	binding, competition with immobilised ligand	1 µM	60%
CN(c1nccc(-c2cnn3ncccc23)n1)C1CC1	binding	1 µM	100%
CNC(=O)[C@@H]1CC[C@@H](n2c(-c3ccc4cnccc4c3)nc3ccc(C(=O)NCc4cccc(C(N)=O)c4)cc32)C1	binding, competition with immobilised ligand	1 µM	63%
CS(=O)(=O)N1CCCC(NC(=O)[C@H](CCC2CCCCC2)NC(=O)c2ccc(CNc3ncnc4c3nnn4-c3ccccc3)cc2)C1 (stereo partly shown)	cell-free assay, competition with immobilised ligand	0.1 µM	90%
COc1ncc2cc3ccccc3nc2c1C#N	cell-free assay, competition with immobilised ligand	5 µM	94%
Nc1c(C(=O)NCc2ccc(C(=O)NCCCC3CCCCC3)cc2)cnn1-c1ccccc1	cell-free assay, competition with immobilised ligand	0.1 µM	100%
C[C@H]1CCN(c2nccc(-c3cnn4ncccc34)n2)C1	binding	1 µM	100%
O=C(NCCCN1CCOCC1)c1ccc(Nc2nccc(-c3cc4ccccc4s3)n2)cc1	binding, competition with immobilised ligand	1 µM	100%
CCN1CCN(Cc2ccc(C(=O)Nc3ccc(C)c(Oc4ccc5c(c4)CC(=O)N5)c3)cc2C(F)(F)F)CC1	binding, competition with immobilised ligand	1 µM	100%
C[C@@H](c1ccc(-n2cnc3c(N)ncnc32)cc1)N1CCc2nn(C)c(Cc3ccccc3)c2C1=O	binding, competition with immobilised ligand	0.1 µM	100%
COc1ccc2c(c1)O[C@@H](c1ccc(OC)c(OC)c1)C[C@H]2NC(=O)C1(c2ccc3c(c2)OC(F)(F)O3)CC1	cell-free assay, competition with immobilised ligand	1 µM	98%
O=C(Nc1c[nH]nc1C(=O)NC1CCNCC1)c1cc(F)cc(F)c1	binding, competition with immobilised ligand	1 µM	100%
c1cnn2ncc(-c3ccnc(N4CCC45COC5)n3)c2c1	binding	1 µM	86%
CS(=O)(=O)N1CCCC(NC(=O)[C@H](CCC2CCCCC2)NC(=O)c2ccc(CNC(=O)c3cnc4ccccn34)cc2)C1 (stereo partly shown)	cell-free assay, competition with immobilised ligand	0.1 µM	97%
N[C@H]1CCN(c2nccc(-c3cnn4ncccc34)n2)C1	binding	1 µM	74%
CN(C)CC#Cc1ccc(OCCCc2sc(N3CCc4cccc(C(=O)Nc5nc6ccccc6s5)c4C3)nc2C(=O)O)c(F)c1	cell-free assay, competition with immobilised ligand	1 µM	92%
Cc1cnn2ncc(-c3ccnc(N(C)C)n3)c2c1	binding	1 µM	99%
O=C(Nc1ccc(Oc2ccc(F)cc2)cc1)N1CCc2ncccc2[C@H]1c1ccc(F)cc1	cell-free assay, competition with immobilised ligand	1 µM	95%
CN(C)c1nccc(-c2cnc3ncccn23)n1	binding	1 µM	75%
O=C(NC[C@@H]1[C@H]2CN(C(=O)OCc3cc(C(F)(F)F)cc(C(F)(F)F)c3)C[C@@H]12)c1ccc2[nH]nnc2c1	cell-free assay, competition with immobilised ligand	1 µM	100%
O=C(NCCCN1CCOCC1)c1ccc(Nc2ncc(Cl)c(-c3ccc(Cl)s3)n2)cc1	binding, competition with immobilised ligand	1 µM	100%
